Source: ChEMBL document CHEMBL1121825, “A potent, new, sedative--hypnotic agent: 5,7-dihydro-5,5,7,7-tetramethyl-3-(3-nitrophenyl)furo[3,4-e]-as-triazine 4-oxide” (J Med Chem, 1981)

Legend:
Mus musculus [1] = assay: Ability to reinduce anesthesia in mice as a measure of in vivo sedative-hypnotic activity; type: functional
How it was run: (§1)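 Male Royal Hart mice (20–25 g) were anesthetized with hexobarbital 70.0 mg/kg iv. While they were regaining the righting reflex, compound was given ip. Reinduction was scored as loss of righting reflex for 10 min. ED50 (mg/kg) is the dose reinducing anesthesia in 50% of mice, estimated by probit analysis (Miller–Tainter).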

Felis catus = assay: Tested to induce segmental reflexes in cat when given at a dose of 1-4 mg/Kg intravenously; Caused respiratory failure and death; type: organism-based; conditions: in vivo, iv
How it was run: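 Chloralose-anaesthetised intact cats. The monosynaptic patellar reflex was evoked by solenoid-hammer tendon tap and the knee jerk recorded. The polysynaptic flexor reflex was recorded as tibialis anticus contraction on electrical popliteal nerve stimulation.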

Monkey [2] = assay: Tested for its activity towards cebus monkey sleep relative to methaqualone at 3-9 hours of duration; 4-64 times potent; type: functional
Monkey [3] = assay: Sleep latency in cebus monkey sleep was determined; shortened (65-85% at the threshold sleep-inducing dose); type: functional
Mus musculus [4] = assay: Compound was tested for mortality in mice when administered intravenously; type: functional; conditions: iv
Mus musculus [5] = assay: Ataxia effect in mice when the compound was administered ip; type: functional
How it was run: (§2)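 Modified Irwin behavioral screen in male Royal Hart mice (20–25 g), dosed ip or orally, observed for 2 h after dosing. ED50 (mg/kg) estimated by probit analysis (Miller–Tainter), or evaluation at the highest nontoxic dose used. At least 20 animals per drug; ± SE.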

Mus musculus [6] = assay: Ataxia effect in mice when the compound was administered po; type: functional; how it was run: as §2
Mus musculus [7] = assay: Compound was tested for rotarod motor coordination in mice when administered intravenously; type: functional; conditions: iv
Mus musculus [8] = assay: Compound was tested for rotarod motor coordination in mice when administered perorally; type: functional; conditions: po
How it was run: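 Modified Dunham–Miya rotarod test. Groups of five male Royal Hart mice (20–25 g) were trained on a 15 rpm corrugated rod for 60–90 s, then retested 30 and 60 min after drug or saline (ip or oral). Percent change in riding time versus controls; ED50 is the dose giving a 50% decrease, by probit analysis.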

Mus musculus [9] = assay: Compound was tested for tonic convulsions when administered intraperitoneally; type: functional; conditions: ip
How it was run: (§3)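 Groups of five male Royal Hart mice (20–25 g) received test drug ip or orally 1 h before seizure induction with SaH 41-178 (50.0 mg/kg ip). ED50 is the dose preventing tonic convulsions or death in 50% of animals, by probit analysis.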

Mus musculus [10] = assay: Reinduction of anesthesia in mice when administered perorally was tested; type: functional; conditions: po
Mus musculus [11] = assay: Righting reflex effect in mice when the compound was administered intraperitoneally; type: functional; conditions: ip; how it was run: as §2
Mus musculus [12] = assay: Hypomotility effect in mice when the compound was administered intraperitoneally; type: functional; conditions: ip; how it was run: as §2
Mus musculus [13] = assay: Prehensile effect in mice when the compound was administered intravenously; type: functional; conditions: iv
Mus musculus [14] = assay: Prehensile effect in mice when the compound was administered perorally; type: functional; conditions: po
How it was run: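 Oral dosing of male Royal Hart mice (20–25 g), scored by a modified Irwin behavioural screen. ED50 (mg/kg) estimated by probit analysis; at least 20 animals per drug.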

[15] = Acute toxicity in mice after 2 hours administration ip; type: organism-based; conditions: mouse, in vivo
How it was run: (§4)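 Male Royal Hart mice (20–25 g) dosed intraperitoneally or orally; deaths scored at 2 h and 72 h. LD50 (mg/kg) estimated by probit analysis (Miller–Tainter), with at least 20 animals per drug.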

[16] = Acute toxicity in mice after 2 hours administration perorally; type: organism-based; conditions: mouse, in vivo, po; how it was run: as §4
[17] = Acute toxicity in mice after 72 hours administration ip; type: organism-based; conditions: mouse, in vivo; how it was run: as §4
[18] = Acute toxicity in mice after 72 hours administration perorally; type: organism-based; conditions: mouse, in vivo, po; how it was run: as §4
[19] = Acute toxicity in rats after 2 hours of administration perorally; type: organism-based; conditions: rat, in vivo, po
How it was run: (§5)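 Male Wistar rats (130–160 g) dosed orally; lethality read at 2 h and 72 h. LD50 (mg/kg) derived by probit analysis (Miller–Tainter), using a minimum of 20 animals per drug.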

[20] = Acute toxicity in rats after 72 hours of administration perorally; type: organism-based; conditions: rat, in vivo, po; how it was run: as §5
Mus musculus [21] = assay: Righting reflex effect in mice when the compound was administered perorally; type: functional; conditions: po; how it was run: as §2
Mus musculus [22] = assay: Compound was tested for tonic convulsions when administered perorally; type: functional; conditions: po; how it was run: as §3
Rattus norvegicus [23] = assay: Hypomotility effect in rats when administered perorally; conditions: po
Rattus norvegicus [24] = assay: Ataxia effect in rats when the compound was administered perorally; conditions: po
Rattus norvegicus [25] = assay: Righting reflex effect in rats when the compound was administered perorally; conditions: po
Mus musculus [26] = assay: Tested for ability to reinduce anesthesia in mice when administered intraperitoneally as a measure of in vivo sedative-hypnotic activity; D represents Toxic; type: functional, organism-based; how it was run: as §1

CC1(C)Cc2nnc(-c3ccccc3)[n+]([O-])c2C(C)(C)O1 gave an ED50 (Mus musculus [1]) of 122 mg/kg.
CC1(C)OC(C)(C)c2nnc(-c3ccccc3)cc21.Cl showed an ED50 (Mus musculus [1]) of 112 mg/kg.
With CC1(C)OC(C)(C)c2c1nnc(-c1cccc([N+](=O)[O-])c1)[n+]2[O-] the Activity (Felis catus) was “Caused respiratory failure and death”, the Relative potency (Monkey [2]) was 4 and the Sleep latency (Monkey [3]) was 65%. The ED50 (Mus musculus [4]) was 54 mg/kg, the ED50 (Mus musculus [5]) was 130 mg/kg and the ED50 (Mus musculus [6]) was 39 mg/kg. For the same compound, the ED50 (Mus musculus [7]) was 51 mg/kg, the ED50 (Mus musculus [8]) was over 1000 mg/kg and the ED50 (Mus musculus [1]) was 72 mg/kg. The ED50 (Mus musculus [9]) was 54 mg/kg, the ED50 (Mus musculus [10]) was 72 mg/kg and the ED50 (Mus musculus [11]) was 123 mg/kg. It also gave an ED50 (Mus musculus [12]) of 50 mg/kg, an ED50 (Mus musculus [13]) of 125 mg/kg and an ED50 (Mus musculus [14]) of 54 mg/kg. The LD50 at 2 h [15] was over 400 mg/kg, the LD50 at 2 h [16] was over 400 mg/kg and the LD50 at 72 h [17] was over 235 mg/kg. The LD50 at 72 h [18] was over 400 mg/kg, the LD50 at 2 h [19] was over 800 mg/kg and the LD50 at 72 h [20] was over 800 mg/kg. It also gave an ED50 (Mus musculus [21]) of 55 mg/kg, an ED50 (Mus musculus [22]) of over 1000 mg/kg and an ED50 (Rattus norvegicus [23]) of 37 mg/kg. It also gave an ED50 (Rattus norvegicus [24]) of 39 mg/kg and an ED50 (Rattus norvegicus [25]) of 118 mg/kg.
CC1(C)OC(C)(C)C(N=N)=C1O showed an ED50 (Mus musculus [1]) of 133 mg/kg.
Compound CC1(C)OC(C)(c2ccccc2)c2nnc(-c3cccc([N+](=O)[O-])c3)nc21 (centres undefined) has an ED50 (Mus musculus [1]) of 800 mg/kg.
Compound CC1(C)OC(C)(C)c2nc(-c3ccccc3)nnc21 has an ED50 (Mus musculus [1]) of 167 mg/kg.
In the case of CC1(C)C=CC(C)(C)c2nc(-c3cccc(S(N)(=O)=O)c3)nnc21, the ED50 (Mus musculus [1]) is reported as 1000 mg/kg.
For CC1(C)OC(C)(C)c2nc(-c3cccc[n+]3[O-])nnc21, the ED50 (Mus musculus [1]) was 138 mg/kg.
With CC1(C)OC(C)(C)c2c1nnc(-c1cccc(C(F)(F)F)c1)[n+]2[O-] the ED50 (Mus musculus [1]) was 66.7 mg/kg.
With Cc1nnc(-c2ccccn2)nc1C the ED50 (Mus musculus [26]) was “Toxic”.
For CC1(C)OC(C)(C)c2nc(-c3ccc4ccccc4n3)nnc21, the ED50 (Mus musculus [1]) was 168 mg/kg.
CC1(C)OC(C)(C)c2c1ncc(-c1ccccc1)[n+]2[O-].Cl gave an ED50 (Mus musculus [1]) of 1000 mg/kg.
Work on CC1(C)OC(C)(C)c2c1nnc(-c1cccc(F)c1)[n+]2[O-] yielded an ED50 (Mus musculus [1]) of 74.9 mg/kg.
CC1(C)CSCC(C)(C)c2nc(-c3ccccc3)nnc21 gave an ED50 (Mus musculus [1]) of 31.3 mg/kg.
For CCOC(=O)c1nnc(-c2ccccn2)nc1O, the ED50 (Mus musculus [26]) was “Toxic”.
In the case of CC1(C)NC(C)(C)c2c1nnc(-c1ccccc1)[n+]2[O-], the ED50 (Mus musculus [1]) is reported as 1000 mg/kg.
CC1(C)OC(C)(C)c2nc(-c3ccncc3)nnc21 showed an ED50 (Mus musculus [1]) of 56.2 mg/kg.
For Cc1cccc(-c2nnc3c([n+]2[O-])C(C)(C)OC3(C)C)c1, the ED50 (Mus musculus [1]) was 150 mg/kg.
CC1(C)OC(C)(C)c2nc(-c3ccc(Cl)cn3)nnc21 showed an ED50 (Mus musculus [1]) of 66.7 mg/kg.
